Active and inactive are the calls of the source.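 The calls were made as follows, unless noted: active = inhibition above 20% together with a positive visual image hit; inconclusive = visual image hit but inhibition not above 20%; inactive = no visual image hit.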
Tests used:
[1] = inhibitors of TNFa-induced NFkB p65 translocation, primary screen, imaging, HUVEC, MLSMR starter and 10KST1 sets (AID 438); settings: HUVEC TNFa-induced p65 nuclear translocation; cell count: measured here: nuclei count (cytotoxicity indicator), at 2.08 µM; inhibition: at 2 µM, stronger effect = higher value, 0% TNFa-plus-vehicle, 100% no-TNFa wells;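 also: compound added about 3h40 before a 20 min TNFalpha stimulation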;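 as to inhibition: signal is the nuclear over cytoplasmic p65 intensity ratio per well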
[2] = inhibitors of E-selectin induction by TNFa, primary screen, imaging, HUVEC, immunofluorescence, MLSMR starter and 10KST1 sets (AID 487;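 active = visually confirmed hit in the image check and inhibition above 20%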;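 as to inhibition: signal is fraction of cell area covered by stained E-selectin grains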;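 as to nuclei count: 100% = median nuclei count of all wells on the same plate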); settings: HUVEC TNFalpha-induced E-selectin immunofluorescence imaging, at 2 µM; inhibition: stronger effect = higher value; nuclei count: measured here: cell number, toxicity
[3] = DUSP6 inhibitors restoring Erk phosphorylation by chemical complementation, primary imaging in DUSP6-transfected HeLa (AID 609;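 active = compounds giving at least 50% inhibition in the cell-based MKP-3 phosphatase rescue imaging test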;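 as to inhibition: phospho-Erk level distribution per well compared with pooled transfected vehicle control wells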); settings: HeLa MKP-3 transfected, phospho-Erk imaging KS statistic, at 10 µM, cells stimulated with TPA for 15 min
[4] = target: Dual specificity protein phosphatase 6 (Homo sapiens) (UniProt Q16828); assay: as above; settings: HeLa MKP-3 transfected, phospho-Erk imaging KS statistic; at 10 µM; stronger effect = higher value; cells stimulated with TPA for 15 min
[5] = target: Voltage-gated potassium channel subunit beta-2 (Rattus norvegicus) (UniProt P62483); assay: KvBeta enzyme negative modulators, primary screen, biochemical, NADPH fluorescence (AID 622;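 active = fluorescence slope higher than the sample average by over 3 SD, cut at about -0.22 in these data, passing the limit was not always enough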;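 also: slope of raw intensity against log time taken from 70 to 1610 s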); settings: recombinant KvBeta, 4-cyanobenzaldehyde reduction, at 10 µM, stronger effect = higher value
[6] = target: Voltage-gated potassium channel subunit beta-2 (Rattus norvegicus) (UniProt P62483); assay: KvBeta positive modulators, primary screen, biochemical, NADPH fluorescence (AID 623;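 active = NADPH fluorescence slope more negative than the mean of all samples by about 3 SD, 99.7% confidence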;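 also: fluorescence intensity change per second fitted from 20 to 320 s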); settings: Recombinant KvBeta, NADPH fluorescence decrease slope, 10 min; at 10 µM; stronger effect = lower value
[7] = target: Alpha-2C adrenergic receptor (Homo sapiens) (UniProt P18825); assay: modulators of alpha2C/GIRK thallium flux, primary screen, cell-based, HEK293 alpha2C/GIRK1/2 (AID 624;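 active = fluorescence slope after compound addition differing from the mean of all screened samples at 99.7% confidence, in either direction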;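 also: slope of fluorescence ratio to pre-addition baseline per second over 15 to 24 s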); settings: thallium flux BTC fluorescence, at 10 µM, actives lie on both sides
[8] = inhibitors of larval lipid processing in zebrafish, primary screen, whole organism, PED6 fluorescence, gall bladder and intestine (AID 686;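 active = a full or partial loss of lipid-probe fluorescence in the fish gall bladder, intestine or both, judged by eye; inactive = no fluorescence loss, or compound toxic to the fish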;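 also: larvae 5 to 7 days old with five fish per well; signal comes from phospholipase A2 cleavage of quenched PED6 carried via bile; overnight exposure to compound and PED6 before scoring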); settings: Zebrafish larvae PED6 lipid processing, fluorescence scoring; screened at 20 µM (by protocol)
How it was run: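 System: live zebrafish larvae aged 5-7 days, whole organism; measure: graded gall bladder and intestinal fluorescence inhibition per well; incubation: overnight exposure; reagent: ingested quenched lipid PED6 at 100 nM; signal: By-eye fluorescence microscopy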

[9] = inhibitors of Chlamydomonas gravitaxis, primary screen, whole organism, Chlamydomonas reinhardtii, WT vs cilia-less mutant, absorbance, 96-well (AID 463189;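 active = inhibition at or above 50% relative to wild type and mutant plate controls; inactive = inhibition below 50%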;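 also: 0% = wild type cc124 cells in DMSO and 100% = ciliumless bld1 mutant cells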); settings: OD600 absorbance, 2 days, at 10 µM, stronger effect = higher value
[10] = measured here: cell density z-score
[11] = measured here: nuclear c-Myc green intensity z-score
[12] = measured here: nuclear pErk red intensity z-score, stronger effect = higher value

Sequence of Alpha-2C adrenergic receptor (Homo sapiens) (P18825 whole entry, looked up): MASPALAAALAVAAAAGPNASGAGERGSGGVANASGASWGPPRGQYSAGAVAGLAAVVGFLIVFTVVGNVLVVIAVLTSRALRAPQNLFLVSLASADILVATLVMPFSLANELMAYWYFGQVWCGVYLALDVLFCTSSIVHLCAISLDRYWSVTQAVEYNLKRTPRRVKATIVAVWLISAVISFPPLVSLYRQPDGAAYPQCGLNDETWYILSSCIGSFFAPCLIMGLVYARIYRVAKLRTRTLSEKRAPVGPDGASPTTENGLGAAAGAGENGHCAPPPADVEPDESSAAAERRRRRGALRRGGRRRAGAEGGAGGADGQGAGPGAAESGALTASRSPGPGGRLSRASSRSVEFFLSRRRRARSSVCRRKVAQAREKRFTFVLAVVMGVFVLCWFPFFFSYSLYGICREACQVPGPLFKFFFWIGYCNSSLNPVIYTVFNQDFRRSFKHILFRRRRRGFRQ
Sequence of Dual specificity protein phosphatase 6 (Homo sapiens) (Q16828 whole entry, looked up): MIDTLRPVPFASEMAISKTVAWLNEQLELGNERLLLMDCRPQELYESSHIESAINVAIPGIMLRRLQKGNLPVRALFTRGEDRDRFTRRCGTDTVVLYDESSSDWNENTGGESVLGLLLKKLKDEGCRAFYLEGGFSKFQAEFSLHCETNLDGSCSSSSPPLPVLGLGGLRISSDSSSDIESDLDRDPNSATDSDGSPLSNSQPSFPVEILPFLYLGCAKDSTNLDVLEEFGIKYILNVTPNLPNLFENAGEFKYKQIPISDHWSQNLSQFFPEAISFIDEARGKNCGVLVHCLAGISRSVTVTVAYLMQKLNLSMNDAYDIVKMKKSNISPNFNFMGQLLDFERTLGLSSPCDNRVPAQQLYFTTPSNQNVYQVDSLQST
Sequence of Voltage-gated potassium channel subunit beta-2 (Rattus norvegicus) (P62483 whole entry, looked up): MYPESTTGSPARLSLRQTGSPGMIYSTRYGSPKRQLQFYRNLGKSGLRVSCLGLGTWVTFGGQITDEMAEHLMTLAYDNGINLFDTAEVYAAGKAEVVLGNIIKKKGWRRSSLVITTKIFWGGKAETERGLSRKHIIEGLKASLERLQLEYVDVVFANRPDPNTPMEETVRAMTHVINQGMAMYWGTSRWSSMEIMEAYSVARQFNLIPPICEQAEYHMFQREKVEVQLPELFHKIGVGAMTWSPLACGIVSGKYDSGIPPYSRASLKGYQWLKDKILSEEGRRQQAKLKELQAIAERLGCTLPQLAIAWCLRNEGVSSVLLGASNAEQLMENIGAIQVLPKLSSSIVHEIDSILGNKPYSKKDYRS

Structure (SMILES)	cell count [1]	inhibition [1]	inhibition [2]	nuclei count [2] [%]	z-score [3, 10]	z-score [3, 11]	z-score [3, 12]	inhibition [4]	fluorescence slope [5]	NADPH fluorescence slope [6]	slope [7]	outcome [8]	inhibition [9]
O=C1CCc2nc3ccccc3c(=O)n2N1	452	-12.6% (inactive)	21.9% (inactive)	104	-0.985	0.704	-0.802	11.9% (inactive)	-0.488 (inactive)	-4.1e-05 (inactive)	0.00483 (inactive)	inactive	23.6% (inactive)
Nc1nnc(CC2=CCCCC2)s1	579	-13.4% (inactive)	28.3% (inactive)	152	-0.93	0.818	-0.135	-9.66% (inactive)	-0.396 (inactive)	-3.4e-05 (inactive)	0.00749 (inactive)	inactive	8.68% (inactive)
COc1ccc(C2N3CC4(C)CN2CC(C)(C3)C4O)cc1OC (stereo unspecified)	348	-20.6% (inactive)	-105% (inactive)	122	0.441	-1.49	-0.949	-5.26% (inactive)	-0.473 (inactive)	-7.1e-05 (inactive)	0.00557 (inactive)	inactive	37% (inactive)
NC(=O)CSc1c[nH]c2ccccc12	640	-5.5% (inactive)	73.3% (inactive)	169	-1.08	0.978	-1.28	17% (inactive)	-0.497 (inactive)	-4.9e-05 (inactive)	0.00438 (inactive)	inactive	31.3% (inactive)
COC(=O)c1ccc(CSc2ncnc3c2sc2nc(N4CCOCC4)c4c(c23)CCCC4)o1	565	-11.6% (inactive)	7.4% (inactive)	164	0.509	-1.97	-0.0919	1.48% (inactive)	-0.237 (inactive)	-1e-05 (inactive)	0.00899 (inactive)	inactive	-7.35% (inactive)
CCCSC1=C(C#N)C(c2ccc(OC)cc2)C2=C(CC(C)(C)CC2=O)N1 (stereo unspecified)	364	-8.4% (inactive)	-74.2% (inactive)	160	1.35	-0.891	0.22	-4.59% (inactive)	-0.439 (inactive)	-0.000144 (inactive)	0.00555 (inactive)	inactive	15.5% (inactive)
Nc1ccc2c(c1)N1CCN=C1S2	646	-9.1% (inactive)	-53.2% (inactive)	169	1.6	-0.44	0.246	-0.159% (inactive)	-0.545 (inactive)	-9.2e-05 (inactive)	0.00512 (inactive)	inactive	24% (inactive)
Cc1ccccc1-c1nn2c(-c3ccccc3)nnc2s1	590	-20% (inactive)	-150% (inactive)	149	0.229	-1.66	0.142	-2.47% (inactive)	-0.451 (inactive)	-6e-05 (inactive)	0.00655 (inactive)	inactive	92.9% (active)
COc1ccccc1N(O)C1CC(=O)N(c2ccc(Br)cc2)C1=O (stereo unspecified)	351	4% (inactive)	46% (inactive)	74.7	-0.0216	1.1	0.319	-2.59% (inactive)	-0.415 (inactive)	-4.4e-05 (inactive)	0.00547 (inactive)	inactive	37.8% (inactive)
CC1(C)Cc2c(sc3nc4n(c(=O)c23)CCC4)CO1	700	-9.4% (inactive)	43.7% (inactive)	159	-1.3	1.46	1.2	2.71% (inactive)	-0.377 (inactive)	-6e-05 (inactive)	0.00549 (inactive)	inactive	-8.7% (inactive)
Cc1c(/C(O)=C2\C(=O)C(=O)N(CCN(C)C)C2c2cccs2)cnn1-c1ccccc1 (stereo unspecified)	544	1.9% (inactive)	-68.6% (inactive)	127	1.03	-0.0076	0.683	-5.26% (inactive)	-0.578 (inactive)	-3.3e-05 (inactive)	0.00515 (inactive)	inactive	-16.4% (inactive)
CC(C)N1CCc2c(sc(N)c2C#N)C1	617	-10.3% (inactive)	39.1% (inactive)	177	-1.53	0.299	0.555	2.71% (inactive)	-0.418 (inactive)	-6.5e-05 (inactive)	0.00503 (inactive)	inactive	5.66% (inactive)
COc1ccc(C(=O)/C=C/Nc2cccc(C)n2)cc1OC	553	-2.4% (inactive)	-95.1% (inactive)	164	-1.16	0.461	0.22	-1.12% (inactive)	-0.33 (inactive)	-2.1e-05 (inactive)	0.00813 (inactive)	inactive	-7.36% (inactive)
N#Cc1c(SCC(=O)O)nc(N2CCCCC2)c2c1CCCC2	555	7.3% (inactive)	-50% (inactive)	123	0.186	-1.79	0.996	16.8% (inactive)	-0.535 (inactive)	-4.5e-05 (inactive)	0.00499 (inactive)	inactive	6.88% (inactive)
CN1CCN(CCC(=O)N2c3ccccc3Sc3ccc(Cl)cc32)CC1	450	-3.2% (inactive)	-122% (inactive)	176	0.831	0.747	-0.386	0.671% (inactive)	-0.432 (inactive)	-5.3e-05 (inactive)	0.00551 (inactive)	inactive	15.9% (inactive)
CC1(C)Cc2c(C#N)c(NCC3CCCO3)nc(-c3ccco3)c2CO1 (stereo unspecified)	508	-1.3% (inactive)	-83% (inactive)	123	-1.04	1.4	-1.27	11.9% (inactive)	-0.337 (inactive)	1e-05 (inactive)	0.00551 (inactive)	inactive	1.27% (inactive)
CC1(C)NC(=O)N(CC(O)COc2ccccc2C(=O)Nc2ccccc2)C1=O (stereo unspecified)	418	-22.7% (inactive)	-2.7% (inactive)	93.5	-0.97	1.76	-1.28	14% (inactive)	-0.495 (inactive)	-0.000337 (inactive)	0.00492 (inactive)	inactive	18.8% (inactive)
COC(=O)c1ccc(OC(=O)c2ccc(OC)c(OC)c2)c(OC)c1	601	-0.3% (inactive)	2.2% (inactive)	142	0.251	-0.0242	-0.151	11.4% (inactive)	-0.491 (inactive)	-0.000121 (inactive)	0.00612 (inactive)	inactive	1.14% (inactive)
N#CC12CCCCC1CC1CCCCC1(C#N)N2Cc1ccccn1 (stereo unspecified)	372	-4.4% (inactive)	-22.3% (inactive)	86.1	0.309	0.731	-1.95	-3.98% (inactive)	-0.46 (inactive)	-0.000337 (inactive)	0.0048 (inactive)	inactive	-3.05% (inactive)
CCOC(=O)CC(=O)CSc1nc2c(cc1C#N)CCCCCC2	706	-1.3% (inactive)	25.1% (inactive)	180	-0.436	-0.188	-0.491	-8.95% (inactive)	-0.285 (inactive)	-5.2e-06 (inactive)	0.00458 (inactive)	inactive	0.237% (inactive)
N#CC1=C(N)N2C(=C(C#N)C1c1ccccc1)Sc1ccccc12 (stereo unspecified)	653	-14.8% (inactive)	9.7% (inactive)	116	1.49	-0.461	-0.35	17.7% (inactive)	-0.452 (inactive)	-9.4e-06 (inactive)	0.0107 (inactive)	inactive	44.9% (inactive)
COC(=O)C1=C(C)N=C2SC(C)C(=O)N2C1c1cccc(F)c1 (stereo unspecified)	346	-0.4% (inactive)	-96.3% (inactive)	129	0.762	-0.181	-0.313	12.3% (inactive)	-0.485 (inactive)	-4.6e-05 (inactive)	0.00444 (inactive)	inactive	-8.16% (inactive)
C=C(C)CSC1=C(C#N)C(c2ccsc2)CC(=O)N1 (stereo unspecified)	486	-5% (inactive)	8.3% (inactive)	121	-1	-0.892	0.991	-5.89% (inactive)	-0.512 (inactive)	-6.2e-05 (inactive)	0.00453 (inactive)	inactive	13% (inactive)
CCCc1cc(C(=O)Cc2ccc(F)cc2)c(O)cc1O	563	-8.9% (inactive)	-180% (inactive)	128	0.0278	-0.762	-1.21	19.8% (inactive)	-0.507 (inactive)	-3.4e-06 (inactive)	0.00499 (inactive)	inactive	74.4% (active)
Fc1ccccc1-c1nc(N2CCCCC2)c2ccccc2n1	364	-8.4% (inactive)	-149% (inactive)	173	1.66	0.183	-1.27	6.04% (inactive)	-0.447 (inactive)	-5.7e-06 (inactive)	0.00522 (inactive)	inactive	140% (active)
CS(=O)(=O)CCC(C(=O)n1nnc2ccccc21)N1C(=O)c2ccccc2C1=O (stereo unspecified)	342	-6.4% (inactive)	-46.5% (inactive)	134	0.823	-0.696	-1.53	3.42% (inactive)	-0.419 (inactive)	-5.5e-05 (inactive)	0.00572 (inactive)	inactive	26% (inactive)
C/C=C/c1ccccc1OCc1ccc(C(=O)O)o1	540	-2.1% (inactive)	9.9% (inactive)	98.3	-2.68	0.479	0.66	0.671% (inactive)	-0.571 (inactive)	-6.2e-05 (inactive)	0.00529 (inactive)	inactive	-4.22% (inactive)
